The values below come from PubChem BioAssay.

Test [1] can be described thus: inhibitors of TNFa-induced NFkB p65 translocation, primary screen, imaging, HUVEC, MLSMR starter and 10KST1 sets (AID 438;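 active means inhibition above 20% together with a positive visual image hit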;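 further: compound added about 3h40 before a 20 min TNFalpha stimulation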;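 on inhibition: signal is the nuclear over cytoplasmic p65 intensity ratio per well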). The conditions noted are these: HUVEC TNFa-induced p65 nuclear translocation; cell count: measured here: nuclei count (cytotoxicity indicator), at 2.08 µM; inhibition: at 2 µM, stronger effect = higher value, 0% TNFa-plus-vehicle, 100% no-TNFa wells.
The nature of test [2]: inhibitors of mutant huntingtin aggregation, primary screen, imaging, exon1htt(103Q)mCFP cells, high-content imaging (AID 483;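 active means visual image review flags a hit and inhibition of aggregation exceeds 20%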;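 further: compound exposure lasted 3 days before fixation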;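 on nuclei count: percent of the per-plate median nuclei count of sample wells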). The conditions noted are these: exon1htt(103Q)mCFP cell line, aggregate imaging, at 2 µM; inhibition of aggregation: stronger effect = higher value; nuclei count: measured here: cell count, toxicity.
Test [3] can be described thus: inhibitors of E-selectin induction by TNFa, primary screen, imaging, HUVEC, immunofluorescence, MLSMR starter and 10KST1 sets (AID 487;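 active means visually confirmed hit in the image check and inhibition above 20%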;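 on inhibition: signal is fraction of cell area covered by stained E-selectin grains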;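 on nuclei count: 100% = median nuclei count of all wells on the same plate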). The conditions noted are these: HUVEC TNFalpha-induced E-selectin immunofluorescence imaging, at 2 µM; inhibition: stronger effect = higher value; nuclei count: measured here: cell number, toxicity.
Test [4] addresses Voltage-gated potassium channel subunit beta-2 (Rattus norvegicus) (UniProt P62483). As to the kind of experiment: KvBeta enzyme negative modulators, primary screen, biochemical, NADPH fluorescence (AID 622;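 active means fluorescence slope higher than the sample average by over 3 SD, cut at about -0.22 in these data, passing the limit was not always enough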;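 further: slope of raw intensity against log time taken from 70 to 1610 s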). The settings on record: recombinant KvBeta, 4-cyanobenzaldehyde reduction, at 10 µM, stronger effect = higher value.
Test [5] has the same target. As to the kind of experiment: KvBeta positive modulators, primary screen, biochemical, NADPH fluorescence (AID 623;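 active means NADPH fluorescence slope more negative than the mean of all samples by about 3 SD, 99.7% confidence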;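 further: fluorescence intensity change per second fitted from 20 to 320 s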). The conditions noted are these: Recombinant KvBeta, NADPH fluorescence decrease slope, 10 min; at 10 µM; stronger effect = lower value.
The target of test [6] is Muscarinic acetylcholine receptor M4 (Homo sapiens) (UniProt P08173). As to the kind of experiment: compounds altering M4/GIRK thallium flux, either direction, primary screen, M4 allosteric agonist project, cell-based, HEK293 M4/GIRK, BTC-AM (AID 625).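 Further: thallium influx through GIRK channels coupled to M4 in HEK293 cells with BTC-AM dye.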 The conditions noted are these: at 10 µM, actives lie on both sides. Summed up: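 assay system = HEK293 cells with M4 receptor and GIRK channels | medium = pH 7.3 thallium assay buffer | doses = 10 µM final, single point | timing = cells overnight at 37 °C, BTC-AM loading 1 h, reads 2 min total | signal = BTC-AM fluorescence, 1 Hz kinetic reads | read-out = post-addition slope, 15–24 s, of baseline-normalized fluorescence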
Muscarinic acetylcholine receptor M4 (Homo sapiens), sequence (P08173 whole entry, looked up): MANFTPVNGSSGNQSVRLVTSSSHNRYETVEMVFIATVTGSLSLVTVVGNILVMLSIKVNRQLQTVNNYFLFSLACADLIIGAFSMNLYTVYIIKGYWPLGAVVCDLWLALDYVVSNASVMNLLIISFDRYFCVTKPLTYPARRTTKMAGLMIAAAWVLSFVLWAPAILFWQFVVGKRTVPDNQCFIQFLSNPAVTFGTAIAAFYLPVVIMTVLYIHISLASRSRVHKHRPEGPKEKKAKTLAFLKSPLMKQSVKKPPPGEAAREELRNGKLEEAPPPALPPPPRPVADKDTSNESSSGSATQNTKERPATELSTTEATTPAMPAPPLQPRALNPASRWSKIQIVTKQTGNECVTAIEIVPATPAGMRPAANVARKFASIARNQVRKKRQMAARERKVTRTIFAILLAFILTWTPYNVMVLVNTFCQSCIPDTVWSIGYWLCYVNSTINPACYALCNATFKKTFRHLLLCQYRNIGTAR

Test [7] is described as follows: inhibitors of Sendai virus-induced IRF3 signaling, primary screen, TLR/RLR signaling modifier project, cell-based, Sendai virus stimulus, luciferase, 10K MLSCN set (AID 602276;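 active means inhibition at or above 50% at 10 µM; inactive means inhibition below 50%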;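 further: firefly luciferase from ISG56 promoter only with Renilla not read in this screen; 0% = Sendai virus plus DMSO and 100% = medium plus DMSO without virus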). The conditions noted are these: HEK293 RL24 IRF3 luciferase reporter, at 10 µM, stronger effect = higher value. On the technique in general: In a reporter assay the amount or activity of a reporter protein is the signal.

Test [8] is described as follows: inhibitors of poly I:C-induced TLR3 signaling, primary screen, cell-based, poly I:C stimulus, luciferase, 10K MLSCN set (AID 602277;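 active means inhibition of the reporter signal at or above 50%; inactive means inhibition below 50%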). The conditions noted are these: HEK293-TLR3 RL24 IRF3 luciferase reporter, at 10 µM, stronger effect = higher value.

Each structure is given as a SMILES string. Active and inactive are the calls of the source.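 How the source made its calls, unless noted: active means fluorescence slope after compound addition differing from the mean of all tested samples at 99.7% confidence, mostly higher but some lower; inactive means the rest.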

Voltage-gated potassium channel subunit beta-2 (Rattus norvegicus), sequence (P62483 whole entry, looked up): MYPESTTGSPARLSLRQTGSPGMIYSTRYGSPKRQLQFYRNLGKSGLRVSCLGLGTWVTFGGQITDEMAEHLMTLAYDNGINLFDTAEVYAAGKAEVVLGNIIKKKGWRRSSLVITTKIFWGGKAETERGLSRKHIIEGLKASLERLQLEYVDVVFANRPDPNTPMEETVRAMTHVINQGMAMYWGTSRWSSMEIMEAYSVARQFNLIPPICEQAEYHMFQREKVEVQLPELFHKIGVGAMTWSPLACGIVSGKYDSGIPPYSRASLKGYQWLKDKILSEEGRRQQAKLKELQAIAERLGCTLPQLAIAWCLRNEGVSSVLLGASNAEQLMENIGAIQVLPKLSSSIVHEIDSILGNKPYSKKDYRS

What is called inhibition is the drop in the measured response relative to a control, in per cent. As for `CCOC(=O)C(CC)Sc1ncnc2nc[nH]c12` (centres undefined), the cell count in test [1] was 351. Moreover, the inhibition is 1.9% (inactive) in test [1], -46% (inactive) in test [3], 3.43% (inactive) in test [7] and 5.34% (inactive) in test [8]. For the same molecule, the inhibition of aggregation in test [2] was -18.9% (inactive). The values for the nuclei count in test [2] and in test [3] were 98.7% and 123%, respectively. For the same molecule, the fluorescence slope in test [4] was -0.555 (inactive); in test [6], 0.00496 (inactive). Besides, the NADPH fluorescence slope in test [5] is -2.8e-05 (inactive).

For `COc1cccc(C2C(C#N)=C(N)OC3=C2C(=O)CCC3)c1OC(=O)c1ccco1` (centres undefined), the cell count in test [1] is 384. Moreover, the inhibition in test [1] is 4.7% (inactive); in test [3], 52.8% (inactive); in test [7], 12.4% (inactive); in test [8] it was 10.4% (inactive). Further, the inhibition of aggregation in test [2] is -12.3% (inactive). The nuclei count in test [2] turned out to be 103%; in test [3], 88.3%. Besides, the fluorescence slope was -0.513 (inactive) in test [4] and 0.00509 (inactive) in test [6]. For the same molecule, the NADPH fluorescence slope in test [5] is -3.8e-05 (inactive).

Regarding `CC(=O)c1cccc(NC(=O)N2CCCC2C(=O)NCc2ccc(C)cc2)c1` (centres undefined), the cell count in test [1] was 537. In addition, the inhibition in test [1] was -4.9% (inactive); in test [3], -6.3% (inactive); in test [7] it was 14.1% (inactive); in test [8] it was 23.1% (inactive). Besides, the inhibition of aggregation in test [2] is 6.2% (inactive). The nuclei count in test [2] is 102%; in test [3] it was 120%. In addition, the results for the fluorescence slope in test [4] and in test [6] were -0.216 (inactive) and 0.00664 (inactive), respectively. For the same molecule, the NADPH fluorescence slope in test [5] is -5.5e-06 (inactive).

Regarding `O=C(NC1CC2CCC1C2)C1COc2ccccc2O1` (centres undefined), the cell count in test [1] is 297. Also, the inhibition in test [1] is -3.7% (inactive); in test [3] it was 18.8% (inactive); in test [7] it was 0.357% (inactive); in test [8], -2.86% (inactive). In addition, the inhibition of aggregation in test [2] was 1.9% (inactive). The nuclei count in test [2] came to 89.3%; in test [3], 97.5%. In addition, the fluorescence slope is -0.46 (inactive) in test [4] and 0.00453 (inactive) in test [6]. In test [5], the NADPH fluorescence slope is -3.9e-05 (inactive).

For `O=C1CCc2nc3sc4c(c3c(=O)n2N1)CCCC4`, in test [1], the cell count was found to be 667. Besides, the inhibition is -18.1% (inactive) in test [1], 37.8% (inactive) in test [3], -2.82% (inactive) in test [7] and -5.12% (inactive) in test [8]. Further, in test [2], the inhibition of aggregation was -14% (inactive). Moreover, the nuclei count in test [2] was determined as 104%; in test [3], 98.8%. Moreover, the fluorescence slope in test [4] was -0.424 (inactive); in test [6], 0.00678 (inactive). For the same molecule, the NADPH fluorescence slope in test [5] is 4.4e-05 (inactive).

As to `CC1C(c2ccccc2)N(C)CCC12NC(=O)NC2=O` (centres undefined), the cell count in test [1] came out at 315. The inhibition in test [1] was -0.8% (inactive); in test [3], -43% (inactive); in test [7], -0.144% (inactive); in test [8] it was 3.49% (inactive). Also, the inhibition of aggregation in test [2] is -12.3% (inactive). Further, the nuclei count turned out to be 108% in test [2] and 135% in test [3]. The results for the fluorescence slope in test [4] and in test [6] were -0.397 (inactive) and 0.00604 (inactive), respectively. In addition, the NADPH fluorescence slope in test [5] is 6.4e-05 (inactive).

As for `COc1ccc(Cl)cc1NC(=O)COc1cccc(-n2cnnn2)c1`, the cell count in test [1] turned out to be 371. Further, the inhibition in test [1] is 1.2% (inactive); in test [3] it was 10.9% (inactive); in test [7], 6.87% (inactive); in test [8] it was -12.1% (inactive). For the same molecule, the inhibition of aggregation in test [2] is 5.6% (inactive). The nuclei count in test [2] is 102%; in test [3], 112%. For the same molecule, the fluorescence slope in test [4] is -0.528 (inactive); in test [6] it was 0.00451 (inactive). In addition, the NADPH fluorescence slope in test [5] was -1.9e-05 (inactive).

Take `CC1Oc2ccccc2N(CC(=O)N(Cc2ccccc2)Cc2ccccn2)C1=O` (centres undefined): in test [1], the cell count was 640. The inhibition in test [1] is -12.1% (inactive); in test [3], 81.9% (active); in test [7], -6.61% (inactive); in test [8], -7.77% (inactive). Besides, the inhibition of aggregation in test [2] is -1.2% (inactive). Moreover, the nuclei count was 106% in test [2] and 112% in test [3]. The fluorescence slope was -0.297 (inactive) in test [4] and 0.00604 (inactive) in test [6]. Besides, the NADPH fluorescence slope in test [5] was -8.9e-06 (inactive).

With `CCCc1n[nH]c2c1/C(=N/O)CC(c1ccccc1)C2` (centres undefined), in test [1], the cell count was found to be 522. The inhibition in test [1] is -13.6% (inactive); in test [3], -7.4% (inactive); in test [7], 8.69% (inactive); in test [8], -7.88% (inactive). Further, the inhibition of aggregation in test [2] was 3.1% (inactive). The values for the nuclei count in test [2] and in test [3] were 93.4% and 110%, respectively. Also, the fluorescence slope was -0.594 (inactive) in test [4] and 0.0053 (inactive) in test [6]. In addition, the NADPH fluorescence slope in test [5] was 4.1e-05 (inactive).

Take `CCSc1nnc(NC(=O)c2cc(C)oc2C)s1`: the cell count in test [1] was 352. For the same molecule, the inhibition in test [1] was -1.4% (inactive); in test [3] it was 5.1% (inactive); in test [7], -35.9% (inactive); in test [8], -83.6% (inactive). For the same molecule, the inhibition of aggregation in test [2] was 5.7% (inactive). Also, the nuclei count in test [2] turned out to be 98.6%; in test [3], 56.1%. For the same molecule, the fluorescence slope in test [4] is -0.451 (inactive); in test [6] it was 0.00476 (inactive). Besides, the NADPH fluorescence slope in test [5] was -4.1e-07 (inactive).

With `CC1c2nc3ccccc3n2C(CC(=O)NCc2ccccn2)C(=O)N1Cc1ccccc1` (centres undefined), the cell count in test [1] is 678. In addition, the inhibition is -3.4% (inactive) in test [1], -115% (inactive) in test [3], 15% (inactive) in test [7] and 22.6% (inactive) in test [8]. Besides, the inhibition of aggregation in test [2] is -12.5% (inactive). In addition, the nuclei count in test [2] and in test [3] was 119% in each case. Further, the fluorescence slope in test [4] was -0.505 (inactive); in test [6], 0.0053 (inactive). Also, in test [5], the NADPH fluorescence slope was -1.2e-05 (inactive).

Consider `C=CCn1c(SCc2ccc3nonc3c2)nnc1-c1cccs1`, for which the cell count in test [1] was 644. Moreover, the inhibition in test [1] is -14% (inactive); in test [3] it was 13.9% (inactive); in test [7] it was 15% (inactive); in test [8], 17.7% (inactive). Besides, the inhibition of aggregation in test [2] is 3.4% (inactive). Moreover, the nuclei count in test [2] was 91.6%; in test [3], 92.9%. Also, the results for the fluorescence slope in test [4] and in test [6] were -0.384 (inactive) and 0.00442 (inactive), respectively. Besides, in test [5], the NADPH fluorescence slope was 4.9e-05 (inactive).

On to `O=C(COC(=O)c1cc(S(=O)(=O)N2CCOCC2)ccc1O)NCC1CCCO1` (centres undefined), for which the cell count in test [1] was 426. In addition, the inhibition in test [1] is 9.7% (inactive); in test [3] it was -39.1% (inactive); in test [7], 15.4% (inactive); in test [8], 24.6% (inactive). The inhibition of aggregation in test [2] is -4.1% (inactive). Also, the nuclei count in test [2] was found to be 88.7%; in test [3], 113%. Also, the fluorescence slope in test [4] was -0.345 (inactive); in test [6], 0.00615 (inactive). Further, the NADPH fluorescence slope in test [5] was 5.4e-05 (inactive).

Turning to `O=C(O)COc1ccc2occ(C(=O)c3ccccc3)c2c1`, the cell count in test [1] was 232. Moreover, the inhibition in test [1] was -4.4% (inactive); in test [3], -56.2% (inactive); in test [7], 10.3% (inactive); in test [8], 4.56% (inactive). The inhibition of aggregation in test [2] is 24.2% (inactive). Further, the nuclei count was 94.5% in test [2] and 104% in test [3]. The fluorescence slope in test [4] was -0.592 (inactive); in test [6] it was 0.00364 (inactive). In addition, the NADPH fluorescence slope in test [5] was -4.3e-05 (inactive).
